From ChEMBL document CHEMBL5107962, “Covalent sortase A inhibitor ML346 prevents Staphylococcus aureus infection of Galleria mellonella” (RSC Med Chem, 2022)
The source made the active and inactive calls. No cut-off for these calls is given here.

Columns and labels:
Staphylococcus aureus [1] = test: Antibacterial activity against Staphylococcus aureus Newman assessed as inhibition of bacterial growth incubated for 16 to 18 hrs; format: functional; details: time 16-18 hrs
Outline: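 Broth microdilution: S. aureus in TSB, E. coli in LB. Overnight cultures diluted 1:1000, grown at 37 °C to A600 0.6, then diluted 1:400 into two-fold compound dilutions. Incubated 16–18 h at 37 °C without shaking. MIC taken as the lowest concentration with no visible growth. Two independent experiments.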

Sortase A [2] = biological target: T1, Sortase A (Staphylococcus aureus, UniProt Q9S446); test: Irreversible inhibition of recombinant Staphylococcus aureus sortase A deltaN24 expressed in Escherichia coli BL21(DE3) cells using Abz-LPATG-Dnp as substrate preincubated for 40 mins followed by substrate addition and measured every 1 min for 15 mins by FRET-based assay
Outline: (§1)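 SaSrtAΔN24 preincubated with compound for 10, 20, 40 or 60 min before FRET IC50 determination with Abz-LPATG-Dnp in Tris pH 7.5, NaCl, CaCl2 buffer.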

[3] = Toxicity in Galleria mellonella larvae assessed as survivability measured after 120 hrs
Outline: (§2)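 G. mellonella larvae (2-2.5 cm, creamy), starved 24 h, injected with 10 µL compound in vehicle (5% DMSO, 20% PEG300, 75% PBS with 6.6% solutol HS-15). Kept at 37 °C; survival and appearance recorded over 120 h with photography. Three independent experiments.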

Streptococcus pyogenes = test: (§3) Irreversible inhibition of recombinant Streptococcus pyogenes sortase A deltaN81 expressed in Escherichia coli BL21(DE3) cells using Abz-LPATG-Dnp as substrate assessed as maximum inactivation rate constant preincubated for 60 mins followed by substrate addition and measured every 1 min for 15 mins by fluorescence intensity based assay; details: time 75.0 min
Outline: (§4)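 Variable inhibitor concentrations incubated with SaSrtAΔN24 or SpSrtAΔN81 for different times, followed by FRET enzyme kinetics with Abz-LPATG-Dnp. kobs fitted as kinact × [I]/(KI + [I]) to give kinact and KI.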

Staphylococcus aureus [4] = test: Antibiofilm activity against wild type Staphylococcus aureus Newman assessed as reduction in biofilm biomass at 25 to 200 uM incubated for 18 hrs by crystal violet staining based microplate reader analysis; format: functional, organism-based; details: dose 25-200 µM
Outline: (§5)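 S. aureus overnight culture diluted 1:1000 in TSB with inhibitor, grown static at 37 °C for 18 h. Wells rinsed with PBS, fixed with methanol 10 min, stained with 0.1% crystal violet 15 min. Stain dissolved in 33% acetic acid and A600 read. Three independent experiments, mean ± SEM.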

Sortase A [5] = biological target: T1, Sortase A; test: Irreversible inhibition of recombinant Staphylococcus aureus sortase A deltaN24 expressed in Escherichia coli BL21(DE3) cells using Abz-LPATG-Dnp as substrate preincubated for 20 mins followed by substrate addition and measured every 1 min for 15 mins by FRET-based assay; outline: as §1
[6] = Irreversible inhibition of recombinant Streptococcus pyogenes sortase A deltaN81 expressed in Escherichia coli BL21(DE3) cells using Abz-LPATG-Dnp as substrate preincubated for 60 mins followed by substrate addition and measured every 1 min for 15 mins by FRET-based assay
Staphylococcus aureus [7] = test: Antibiofilm activity against methicillin-resistant Staphylococcus aureus USA300 assessed as reduction in biofilm biomass at 25 to 200 uM incubated for 18 hrs by crystal violet staining based microplate reader analysis; format: functional, organism-based; details: dose 25-200 µM; outline: as §5
Staphylococcus aureus [8] = test: Anti-virulence activity against Staphylococcus aureus Newman harbouring deltasrtA mutant assessed as decrease in cell-wall anchored SpA level at 25 to 200 uM by FITC-labelled human IgG based […]; format: functional, organism-based; details: dose 25-200 µM
Outline: (§6)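 S. aureus grown in TSB (1:1000 dilution) with inhibitor until A600 1.0. Washed cells incubated with FITC-labelled human IgG in PBS for 30 min at room temperature in the dark, rinsed, and read by fluorescence. Three technical replicates, three independent experiments. Mean ± SEM, unpaired two-tailed Student's t test (n = 3).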

Sortase A [9] = biological target: T1, Sortase A; test: Inhibition of recombinant Staphylococcus aureus sortase A deltaN24 transpeptidation expressed in Escherichia coli BL21 (DE3) cells using Abz-LPATG-Dnp as substrate preincubated for 20 mins followed by substrate addition and measured every 1 min for 15 mins by FRET assay
Outline: (§7)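 His-tagged enzyme purified by Ni-NTA and gel filtration. 1 µM SrtA preincubated with compound (0.05–50 µM) for 20 min at room temperature in 50 mM Tris-HCl pH 7.5, 150 mM NaCl, 5 mM CaCl2. Reaction started with 10 µM Abz-LPATG-Dnp, read at ex 309/em 420 nm. IC50 from a sigmoidal dose–response fit; triplicates, two experiments.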

Sortase A [10] = biological target: T1, Sortase A; test: as §3, with “Staphylococcus aureus” for “Streptococcus pyogenes”, “deltaN24” for “deltaN81”, “as” for “as maximum”, “inactivation” for “inactivation rate”; outline: as §4
[11] = Selectivity ratio of Ki for irreversible inhibition of recombinant Staphylococcus aureus sortase A deltaN24 expressed in Escherichia coli BL21(DE3) cells to Ki for irreversible inhibition of recombinant Streptococcus pyogenes sortase A deltaN81 expressed in Escherichia coli BL21(DE3) cells
Staphylococcus aureus [12] = test: Anti-virulence activity against Staphylococcus aureus USA300 assessed as decrease in SpA display on cell envelope by Western blot analysis; format: functional, organism-based; details: dose 25-200 µM, DDE = dose-dependent effect
Outline: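 S. aureus overnight culture diluted 1:1000 in TSB and grown with inhibitor until A600 3.0. Washed cells treated with 10 µg mL-1 lysostaphin in PBS for 15 min at 37 °C. Supernatant (cell-wall anchored proteins) run on SDS-PAGE and immunoblotted for SpA, with ClpP as loading control. Three independent experiments.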

[13] = Selectivity ratio of Kinact for irreversible inhibition of recombinant Staphylococcus aureus sortase A deltaN24 expressed in Escherichia coli BL21(DE3) cells to Kinact for irreversible inhibition of recombinant Streptococcus pyogenes sortase A deltaN81 expressed in Escherichia coli BL21(DE3) cells
Staphylococcus aureus [14] = test: Anti-virulence activity against Staphylococcus aureus USA300 assessed as decrease in cell-wall anchored SpA level at 25 to 200 uM by FITC-labelled human IgG based […]; format: functional, organism-based; details: dose 25-200 µM; outline: as §6
[15] = Inhibition of recombinant Streptococcus pyogenes sortase A deltaN81 transpeptidation expressed in Escherichia coli BL21 (DE3) cells using Abz-LPATG-Dnp as substrate preincubated for 20 mins followed by substrate addition and measured every 1 min for 15 mins by FRET assay; outline: as §7
[16] = tested on: Sortase A (Staphylococcus aureus), Q9S446 [UNDEFINED MUTATION]; test: Irreversible inhibition of recombinant Staphylococcus aureus sortase A deltaN24 expressed in Escherichia coli BL21(DE3) cells using Abz-LPATG-Dnp as substrate assessed as […] preincubated for 60 mins followed by substrate addition and measured every 1 min for 15 mins by fluorescence intensity based assay; details: time 75.0 min; outline: as §4
[17] = as §3, with “as” for “as maximum”, “inactivation” for “inactivation rate”; outline: as §4
[18] = Toxicity in Galleria mellonella larvae assessed as creamy colour appearance measured after 120 hrs; outline: as §2
[19] = Irreversible inhibition of recombinant Streptococcus pyogenes sortase A deltaN81 expressed in Escherichia coli BL21(DE3) cells using Abz-LPATG-Dnp as substrate preincubated for 10 mins followed by substrate addition and measured every 1 min for 15 mins by FRET-based assay
[20] = tested on: Sortase A (Staphylococcus aureus), Q9S446 [UNDEFINED MUTATION]; test: as §3, with “Staphylococcus aureus” for “Streptococcus pyogenes”, “deltaN24” for “deltaN81”; details: time 75.0 min; outline: as §4

COc1ccc(/C=C/C=C2C(=O)NC(=O)NC2=O)cc1
MIC (Staphylococcus aureus [1]): > 512 µg/mL
IC50 (Sortase A [2]): 400 nM
Activity [3]: Non-Toxic
Kinact (Streptococcus pyogenes): 0.044 min⁻¹
Activity (Staphylococcus aureus [4]): Active
IC50 (Sortase A [5]): 500 nM
IC50 [6]: 700 nM
Activity (Staphylococcus aureus [7]): Active
Activity (Staphylococcus aureus [8]): Active
IC50 (Sortase A [9]): 370 nM
Ki (Sortase A [10]): 2450 nM
Ratio [11]: 4
Activity (Staphylococcus aureus [12]): Dde
Ratio [13]: 4
Activity (Staphylococcus aureus [14]): Active
IC50 [15]: 1370 nM
Ratio [16]: 0.075 µM⁻¹ min⁻¹
Ki [17]: 686 nM
Activity [18]: Non-Toxic
IC50 [19]: 3700 nM
Kinact [20]: 0.185 min⁻¹
